Publication PMC5088453 (ACS Omega, 2016)
Where two headings read alike, the source gives them in different places.

What was measured:
[1] = type: in vivo, C57Bl/6J mice; conditions: for FruArg concentration in plasma: mice, i.p. 2.5 μL/g BW of 40 mM FruArg
Outline: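 In male C57Bl/6J mice (8 weeks; i.p. 40 mM; n = 3 per time), terminal heparinized blood was taken by cardiac puncture at 15, 30, 60 and 180 min. Plasma was stored at −80 °C. Samples (25 μL plasma plus L-lysine-d8 internal standard) went through phospholipid-removal SPE, then C18 UPLC–MS/MS MRM. Quantitation used a plasma-matrix calibration with 1/x2 weighting. PK parameters came from a fit of the concentration–time curve.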

[2] = type: in vivo, C57Bl/6J mice; conditions: mice, i.p. 40 mM, 2.5 μL/g BW, 15 min; cerebellum, cortex, striatum, hippocampus
Outline: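 Male C57Bl/6J mice, 8 weeks old, n = 3, given 40 mM test compound i.p. Brains were saline-perfused, dissected into regions, flash-frozen and stored at −80 °C. Tissue was homogenized in 3 vol water, then centrifuged 20 min at 4 °C. Supernatant (50 μL) was spiked with L-lysine-d8 internal standard and cleaned by phospholipid-removal SPE. Read-out: C18 UPLC–ESI–MS/MS (MRM), expressed as pmol/mg tissue, mean ± SE.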

[3] = Stability of the FruArg stock solution; type: physicochemical; conditions: 200 mM hydroacetate salt in double-distilled water, at 4 °C
[4] = system: lipopolysaccharide-induced mouse BV-2 microglial cells; conditions: lipopolysaccharide-induced BV-2 cells, concentration-dependent; cited from earlier work
[5] = system: mouse BV-2 microglial cells; conditions: cited from earlier work
[6] = at 10 min, 25 mg/kg; ref 39 (Gooyit et al.); cited from earlier work
[7] = mice plasma, i.p. 40 mM, 2.5 μL/g BW

| clearance (Cl) [1, 7] | elimination rate (k) [1, 7] | half-life (t1/2) [1, 7] [min] | volume distribution (VD) [1, 7] | AUC0→∞ ([1]; mice plasma, i.p. 40 mM, 2.5 μL/g BW, extrapolated to infinity) [µM·min] | clearance (Cl) ([1]; mice plasma, i.p. 40 mM, 2.5 μL/g BW, unit as in Table 2) | FruArg concentration in plasma ([1]; 15 min, average n = 3 ± SE) [µM] | FruArg concentration in plasma ([1]; 30 min, average n = 3 ± SE) [µM] | FruArg concentration in plasma ([1]; 60 min, average n = 3 ± SE) [µM] | FruArg concentration in plasma ([1]; 180 min, plasma LOQ 1 μM) | FruArg concentration in brain tissue, all four subregions [2] | stability of stock solution [3] | SMILES | nitric oxide (NO) production [4] | cell viability [5] | concentration in the brain tissue [6] [pmol/mg] |
| --- | --- | --- | --- | --- | --- | --- | --- | --- | --- | --- | --- | --- | --- | --- | --- |
| 1.8 × 10^–4 L·min | 6.91 × 10^–2 min^–1 | 10.03 | 2.63 × 10^–3 L | 4930 | 1.8 × 10^–4 L·min^–1 | 111 ± 3 | 33 ± 9 | 5 ± 2 | below the LOQ | 4–7 pmol/mg tissue | at least 6 months | N=C(N)NCCC[C@H](NCC(=O)[C@@H](O)[C@H](O)[C@H](O)CO)C(=O)O [FruArg, N-α-(1-deoxy-D-fructos-1-yl)-L-arginine] | suppressing nitric oxide (NO) production | without affecting the cell viability |  |
|  |  |  |  |  |  |  |  |  |  |  |  | O=S(=O)(CC1CS1)c1ccc(Oc2ccccc2)cc1 (stereo not drawn) [SB-3CT] |  |  | 5.0 ± 0.8 |
